TRPC6 activator: mouse TRPC6 channel activation; HEK293-TRPC6 membrane potential dye fluorescence; active compounds read high; B-score at 10 µM; hit rate 0.13% among 310,000; AID 2550;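 active = B-score of the integrated fluorescence ratio above library mean plus 3 SD, and starting fluorescence ratio within library mean plus 5 SD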;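 also: higher score means more depolarization so channel activation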
Target sequence (Q61143 whole entry, looked up): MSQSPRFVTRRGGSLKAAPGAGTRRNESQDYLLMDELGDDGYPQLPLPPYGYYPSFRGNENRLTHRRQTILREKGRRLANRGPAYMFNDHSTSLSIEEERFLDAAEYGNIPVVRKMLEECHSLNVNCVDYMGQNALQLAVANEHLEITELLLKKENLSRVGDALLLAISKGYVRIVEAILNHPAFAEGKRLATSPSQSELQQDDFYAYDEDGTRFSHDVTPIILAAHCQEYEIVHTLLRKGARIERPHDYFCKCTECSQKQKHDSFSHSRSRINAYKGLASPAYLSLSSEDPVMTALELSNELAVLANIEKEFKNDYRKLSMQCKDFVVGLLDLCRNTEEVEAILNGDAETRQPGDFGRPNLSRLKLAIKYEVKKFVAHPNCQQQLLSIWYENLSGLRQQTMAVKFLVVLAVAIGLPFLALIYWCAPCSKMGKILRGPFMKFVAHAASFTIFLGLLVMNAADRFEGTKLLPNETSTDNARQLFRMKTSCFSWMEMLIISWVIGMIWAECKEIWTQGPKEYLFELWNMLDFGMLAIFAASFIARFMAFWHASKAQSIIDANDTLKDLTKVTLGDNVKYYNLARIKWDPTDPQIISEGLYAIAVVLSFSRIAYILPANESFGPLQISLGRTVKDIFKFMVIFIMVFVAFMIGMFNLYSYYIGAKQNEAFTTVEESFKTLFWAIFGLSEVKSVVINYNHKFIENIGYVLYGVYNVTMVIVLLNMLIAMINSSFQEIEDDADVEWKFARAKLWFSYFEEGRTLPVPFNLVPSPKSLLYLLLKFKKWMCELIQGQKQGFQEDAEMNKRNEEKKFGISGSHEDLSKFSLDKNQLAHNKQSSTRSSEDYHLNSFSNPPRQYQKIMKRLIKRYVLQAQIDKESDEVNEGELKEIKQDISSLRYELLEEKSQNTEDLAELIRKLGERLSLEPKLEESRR
TRPC4 inh: inhibitors of mouse TRPC4 channel; Q9QUQ5; HEK293 TRPC4beta/mu-opioid, DAMGO-evoked Fluo4 calcium flux; active compounds read low; B-score at 10 µM; hit rate 0.39% among 300,000; AID 2247;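 active = B-score over 3 SD under the library average, no early fluorescence shift, positive overall ratio signal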
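Signal: kinetic Fluo4 fluorescence imaging of calcium influx. Material: stable TRPC4beta/mu-opioid receptor HEK293 cells. Probe or stimulus: DAMGO in two steps, submaximal then maximal.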
TRPC4 act: opens the mouse TRPC4 cation channel. B-score at 10 µM. Q9QUQ5. HEK293 TRPC4beta/mu-opioid, Fluo4 calcium fluorescence; active compounds read high. hit rate 0.49% among 310,000;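 active = B-score above 5 SD of library B-scores, and initial fluorescence ratio not above library mean plus 5 SD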;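 also: positive B-score marks a calcium rise read as TRPC4 activation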
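Technique: kinetic Fluo4 calcium fluorescence; Test system: TRPC4beta and mu-opioid receptor HEK293 stable cells; Measure: B-scored integrated calcium fluorescence ratio; Benchmarks: low control buffer alone, high control maximal DAMGO; Schedule: 45 min room-temperature Fluo4 loading, 110 s read.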
TRPC6 inhibitor: inhibitors of mouse TRPC6 channel; Q61143; HEK293-TRPC6, membrane potential dye, ACh-evoked depolarization; active compounds read low; B-score at 10 µM; hit rate 1.1% among 310,000; AID 2553;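 active = B-score under library mean minus 3 SD, initial fluorescence not abnormally high, positive integrated signal ratio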;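 also: B-score derived from integrated fluorescence ratio over the kinetic read; more negative B-score means stronger inhibition of depolarization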
TRPC4 potent: allosteric potentiators of mouse TRPC4 channel. B-score at 10 µM. hit rate 0.42% among 310,000. Q9QUQ5. HEK293 TRPC4beta/mu-opioid, DAMGO EC20, Fluo-4 Ca2+ flux; active compounds read high;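 active = B-score of calcium response area above 5 SD of library B-scores, with initial fluorescence ratio within 5 SD of library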;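 also: B-score of integrated fluorescence ratio over time as area under calcium response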
TRPC4 spec 2: mouse TRPC4 off-target activity of TRPC6 inhibitors, second screen | shares compounds with TRPC6 inhibitor | HEK293 TRPC4/MOR, membrane potential dye fluorescence; channel activated by saturating DAMGO dose | inhibition, % at 10 µM | hit rate 42% among 920 | AID 2776;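 active = compounds whose fluorescence signal differed from control wells by over 3 SD, either direction, in both duplicate plates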
TRPC4 spec: selectivity of TRPC6 inhibitors: effect on mouse TRPC4 | activity change, negative = inhibition, % at 10 µM | AID 2777 | HEK293 TRPC4/mu-opioid, membrane potential fluorescence | shares compounds with TRPC6 inhibitor | hit rate 61% among 920;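 active = rise or fall in signal beyond 3 SD of buffer-only wells in both replicate plates, either sign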;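 also: integrated kinetic ratio of fluorescence range over baseline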
HEK293 MPD ctr 2-1: second check of TRPC6 inhibitor effects in parental HEK293 cells; shares compounds with TRPC6 inhibitor; parental HEK293 membrane potential dye fluorescence; maximal acetylcholine challenge after compound addition; signal change vs control, % at 10 µM; hit rate 31% among 920; AID 2779;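 active = membrane potential signal moving either way by over 3 SD of the maximum-effect control, in both duplicate plates, meaning non-specific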
HEK293 MPD ctr-1: counter-screen for TRPC6 inhibitors: effect in parental HEK293 cells; shares compounds with TRPC6 inhibitor; parental HEK293 membrane potential dye fluorescence; membrane potential signal change, % at 10 µM; hit rate 60% among 920; AID 2780;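 active = membrane potential signal shifting up or down by more than 3 SD of buffer-only wells, on both duplicate plates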
HEK293 MPD ctr-2: checks TRPC6 modulator effects in parental HEK293 cells; shares compounds with TRPC6 inhibitor; membrane potential dye fluorescence; membrane potential signal change, % at 10 µM; hit rate 51% among 2,400;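 active = membrane potential signal moves up or down beyond 5 SD from buffer-only wells, on both duplicate plates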
HEK293 MPD ctr 2-2: parental HEK293 nonspecific activity of TRPC6 modulators, second screen; membrane potential dye fluorescence; after compound, maximal acetylcholine stimulation; hit rate 14% among 2,400; AID 488926; inhibition, % at 10 µM; shares compounds with TRPC6 inhibitor;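 active = membrane potential signal drops by more than 5 SD from the mean control signal, in both duplicate plates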;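 also: plate controls were acetylcholine ECmax control wells for no effect and buffer only wells for full effect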
TRPC4/MOR mod: mouse TRPC4 off-target activity of TRPC6 modulators; hit rate 69% among 2,400; shares compounds with TRPC6 inhibitor; percent change from control (negative = decrease, positive = increase), % at 10 µM; HEK293 TRPC4/mu-opioid, membrane potential fluorescence;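 active = membrane potential signal moved up or down beyond 5 SD of buffer control wells, in both duplicate plates, actives on both sides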;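 also: plate controls were assay buffer wells for no effect and DAMGO maximal-effect wells for full effect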
TRPC4/MOR inh 2: mouse TRPC4 off-target activity of TRPC6 modulators, second screen; shares compounds with TRPC6 inhibitor; HEK293 TRPC4/mu-opioid, membrane potential dye fluorescence; stimulated with maximal-effect DAMGO; inhibition, % at 10 µM; hit rate 55% among 2,400; AID 488928;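 active = drop in membrane potential signal beyond 5 SD of the control wells in both duplicate plates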;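 also: TRPC4 counter screen for TRPC6 hits run under conditions tuned for TRPC6 not TRPC4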
TRPC6 inh conf: confirmation of mouse TRPC6 inhibitors; shares compounds with TRPC6 inhibitor; AID 488960; inhibition, % at 10 µM; hit rate 43% among 3,300; HEK293-TRPC6, membrane potential dye, ACh-evoked depolarization;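 active = fluorescence ratio falls more than 5 SD below the full-stimulation control mean, in both duplicate runs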;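 also: integrated fluorescence ratio of peak minus minimum over baseline after agonist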
TRPC6 act confirm: confirmation of mouse TRPC6 activators; shares compounds with TRPC6 inhibitor; HEK293-TRPC6 membrane potential dye fluorescence, FDSS; activation, % at 10 µM; hit rate 11% among 2,800; AID 488961;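 active = ratio signal rise beyond 5 SD above unstimulated control wells' mean, seen in both duplicate runs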;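 also: plate controls were buffer EC0 wells for no effect and acetylcholine ECmax response for full effect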
Active calls of the source: *; i = inactive; nt = not tested or not shown. Hits are enriched below; roughly 2.3% of the tested compounds scored in any of these assays.

SMILES	TRPC6 activator	TRPC4 inh	TRPC4 act	TRPC6 inhibitor	TRPC4 potent	HEK293 MPD ctr-2	HEK293 MPD ctr 2-2	TRPC4/MOR mod	TRPC4/MOR inh 2	TRPC6 inh conf	TRPC6 act confirm	others
O=C(c1nc2ccccn2c1CNCCOc1cccnc1)N1CCOCC1	i	i	i	i	i	nt	nt	nt	nt	nt	nt
COc1ccc(/C=N/Nc2ccccn2)cc1OC	i	i	i	-5.8*	i	-121%*	i	-22%*	36%*	i	i
O=C(CCN1C(=O)c2ccccc2C1=O)Nc1ccccc1C(F)(F)F	i	i	i	-7.3*	i	nt	nt	nt	nt	i	i	TRPC4 spec 2=i;TRPC4 spec=i;HEK293 MPD ctr 2-1=i;HEK293 MPD ctr-1=i
CCOC(=O)N1CCN(C(=O)c2ccc3nc(N4CCC(C)CC4)sc3c2)CC1	13*	i	i	-12*	i	114%*	i	21%*	i	113%*	160%*
CCOc1ccc(S(=O)(=O)N2CCCCC2)cc1NC(=O)C1CSC2(C)CCC(=O)N12 (stereo not drawn)	12*	i	i	-8.3*	i	152%*	i	33%*	i	68%*	106%*
Cc1nonc1NC(=O)CSc1ccccn1	i	i	i	-5.7*	i	i	i	i	i	i	i
Cc1ccc2cc(CN(CCN3CCCC3)C(=O)Nc3ccccc3)c(=O)[nH]c2c1C	i	i	i	-5*	i	i	i	i	54%*	46%*	i
CS(=O)(=O)c1ccccc1-c1nnc(NC(=O)c2ccc(S(=O)(=O)N3CCCC3)cc2)o1	i	i	i	i	i	nt	nt	nt	nt	nt	nt
Cc1cc(C)cc(NC(=S)N2CCC(NC(=O)C3CC3)CC2)c1	i	i	i	i	i	nt	nt	nt	nt	nt	nt
Cc1ccc2cc(CN(CCN3CCOCC3)Cc3nnnn3Cc3ccco3)c(=O)[nH]c2c1C	i	i	i	i	i	nt	nt	nt	nt	nt	nt
Cc1ccn2c(=O)c(C(=O)NCCCN3CCCCC3C)c(O)nc2c1 (stereo not drawn)	i	i	i	-5.3*	i	-274%*	70%*	-44%*	56%*	76%*	i
OC(C#CCCN1CCCCC1)(c1ccccc1)C1CCCCC1 (stereo not drawn)	i	i	i	-7.5*	i	nt	nt	nt	nt	75%*	nt	TRPC4 spec 2=i;TRPC4 spec=23%*;HEK293 MPD ctr 2-1=i;HEK293 MPD ctr-1=15%*
Cc1ccnc(NS(=O)(=O)c2ccc(-n3cccn3)cc2)c1	i	i	i	i	i	nt	nt	nt	nt	nt	nt
COc1ccc(-n2c(C)cc(C(=O)Cn3nnc4ccccc4c3=O)c2C)cc1	i	i	i	i	i	nt	nt	nt	nt	nt	nt
Cc1ccccc1C(=O)NC(=S)NC1CCSC1=O (stereo not drawn)	i	i	i	i	i	nt	nt	nt	nt	nt	nt
O=C(CSc1nnnn1C1CCCCC1)Nc1ccc2c(c1)OCO2	i	i	i	-8.7*	i	nt	nt	nt	nt	i	i	TRPC4 spec 2=i;TRPC4 spec=i;HEK293 MPD ctr 2-1=i;HEK293 MPD ctr-1=i
COc1ccc(Cl)cc1S(=O)(=O)N1CCC(C(=O)NCc2ccccn2)CC1	i	i	i	i	i	nt	nt	nt	nt	nt	nt
N#C/C(=C/c1ccc(N2CCOCC2)o1)c1ccc(Br)cc1	25*	i	i	i	i	568%*	i	152%*	i	i	116%*
S=C(Nc1ccc(N2CCOCC2)cc1)Nc1ccc2snnc2c1	i	i	i	i	i	nt	nt	nt	nt	nt	nt
COC(=O)c1ccccc1NC(=O)NC1CC1	i	i	i	i	i	nt	nt	nt	nt	nt	nt
Oc1ccccc1N=Cc1c(O)ccc2ccccc12	i	i	i	-5.3*	i	i	i	38%*	i	i	nt
Cc1ccc(C#CC[N+]2(CC#Cc3ccc(C)cc3)CCCCC2)cc1	i	i	i	-5.4*	i	92%*	i	17%*	i	44%*	nt
O=[N+]([O-])c1cc(CSC2=NCCN2)ccc1O	i	i	i	i	i	nt	nt	nt	nt	nt	nt
COc1ccc(CSC2=NCCN2)cc1Br	i	i	i	i	i	nt	nt	nt	nt	nt	nt
COc1ccc(-n2c(=O)c3c4c(sc3n(CC(N)=O)c2=O)CCCCC4)cc1	i	i	i	i	i	nt	nt	nt	nt	nt	nt
SMILES	TRPC6 activator	TRPC4 inh	TRPC4 act	TRPC6 inhibitor	TRPC4 potent	HEK293 MPD ctr-2	HEK293 MPD ctr 2-2	TRPC4/MOR mod	TRPC4/MOR inh 2	TRPC6 inh conf	TRPC6 act confirm	others
O=C(CC1C(=O)NCCN1CC1CCCCC1)NCc1ccc(F)cc1 (stereo not drawn)	i	i	i	i	i	nt	nt	nt	nt	nt	nt
COc1cc(SC)ccc1C(=O)Nc1cccc(C2OCCCO2)c1	i	i	i	i	i	nt	nt	nt	nt	nt	nt
Cc1cc(C)n(CCC(=O)N2CCN(S(=O)(=O)c3ccccc3)CC2)n1	i	i	i	i	i	nt	nt	nt	nt	nt	nt
CC(C)(C)c1ccc(SCCc2cccnc2)cc1	i	i	i	i	i	nt	nt	nt	nt	nt	nt
O=C(CCCOc1ccccc1)NN1C(=O)NC2(CCCCC2)C1=O	i	i	i	i	i	nt	nt	nt	nt	nt	nt
CC(C)N(CC#CC(O)(c1ccccc1)c1ccccc1)C(C)C	i	i	i	-6.4*	i	115%*	96%*	22%*	i	73%*	nt

Compound activity (PubChem)
